Biological target: Cell division control protein 42 homolog (Homo sapiens) (UniProt P60953)
Test: compound effect on Cdc42 GTP saturation binding, late-stage follow-up, mechanism study for Ras-family GTPase inhibitor project, biochemical, nucleotide-depleted protein, Mg buffer, varying GTP (AID 2372)
Settings: GST-Cdc42 beads, BODIPY-GTP binding, flow cytometry
Summary of the method: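 incubation = EDTA depletion 20 min at 30 °C, compound pre-incubation 2 min | material = GST-Cdc42 bound to glutathione beads, depleted of nucleotide | quantity = 4 µM GST-Cdc42 for bead loading | medium = buffer with 1 mM MgCl2, after 10 mM EDTA stripping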

Cell division control protein 42 homolog (Homo sapiens), sequence (P60953 whole entry, looked up): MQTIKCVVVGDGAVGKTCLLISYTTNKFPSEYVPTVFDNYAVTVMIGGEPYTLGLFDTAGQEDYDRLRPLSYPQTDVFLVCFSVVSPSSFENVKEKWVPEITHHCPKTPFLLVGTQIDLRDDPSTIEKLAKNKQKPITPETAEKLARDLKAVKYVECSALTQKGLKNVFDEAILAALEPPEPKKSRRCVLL

- Bmax with compound (at 10 µM, stronger effect = lower value): 1540
- Kd of GTP with compound (measured here: GTP affinity with 10 uM compound): 7.16 nM
SMILES: COc1ccc(C2CC(c3ccccc3)=NN2c2ccc(S(N)(=O)=O)cc2)cc1 (configuration not stated)

Reference: PubChem BioAssay AID2372 (NMMLSC, 2010)
